Results from ChEMBL document CHEMBL1140938, “Structural requirements for a lipoamino acid in modulating the anticonvulsant activities of systemically active galanin analogues” (J Med Chem, 2009).

Experiments:
[1] = target: T1, Galanin receptor type 1 (Homo sapiens, UniProt P47211); experiment: Displacement of europium labeled galanin from human recombinant GalR1 receptor by time-resolved fluorescence binding assay
T1 sequence (P47211 whole entry): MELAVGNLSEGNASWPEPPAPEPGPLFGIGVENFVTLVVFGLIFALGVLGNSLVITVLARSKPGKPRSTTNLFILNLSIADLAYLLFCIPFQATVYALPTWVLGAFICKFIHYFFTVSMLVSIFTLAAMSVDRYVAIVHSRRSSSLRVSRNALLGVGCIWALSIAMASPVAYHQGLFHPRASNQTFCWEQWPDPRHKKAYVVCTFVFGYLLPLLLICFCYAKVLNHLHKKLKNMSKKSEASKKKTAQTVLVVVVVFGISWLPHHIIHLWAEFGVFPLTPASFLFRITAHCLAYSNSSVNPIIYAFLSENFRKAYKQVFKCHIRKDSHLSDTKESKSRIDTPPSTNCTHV
Method in brief: (§1)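 Competition binding on membranes from recombinant human GalR1 or GalR2 versus 2 nM europium-labeled galanin; 90 min incubation at room temperature, four washes (50 mM Tris-HCl pH 7.5, 5 mM MgCl2), enhancement solution 30 min at room temperature, time-resolved fluorescence read.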

[2] = target: T2, Galanin receptor type 2 (Homo sapiens, UniProt O43603); experiment: Displacement of europium labeled galanin from human recombinant GalR2 receptor by time-resolved fluorescence binding assay
T2 sequence (O43603 whole entry): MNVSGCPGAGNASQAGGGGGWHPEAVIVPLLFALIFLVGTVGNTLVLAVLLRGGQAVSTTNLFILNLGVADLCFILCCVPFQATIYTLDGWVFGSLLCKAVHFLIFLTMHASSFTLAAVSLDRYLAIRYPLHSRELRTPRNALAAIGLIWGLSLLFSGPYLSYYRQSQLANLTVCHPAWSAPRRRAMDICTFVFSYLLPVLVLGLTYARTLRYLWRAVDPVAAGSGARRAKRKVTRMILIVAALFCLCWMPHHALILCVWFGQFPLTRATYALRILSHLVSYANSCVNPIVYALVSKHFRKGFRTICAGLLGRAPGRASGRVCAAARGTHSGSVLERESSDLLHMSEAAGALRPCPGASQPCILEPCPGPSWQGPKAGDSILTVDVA
Method in brief: as §1, with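 “read. Ki from nonlinear sigmoidal variable-slope fit, one-site reversible model, tracer Kd held at 4.3 nM.” for “read.”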

[3] = Lipophilicity, log D by HPLC method; type: physicochemical
Method in brief: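 HPLC retention times were measured on a linear gradient of 20% to 100% buffer B (0.1% TFA in 90% aqueous acetonitrile; A was 0.1% TFA in water) over 40 min. Five analogs were calibrated by shake flask: 400 µg peptide in 1 mL PBS shaken with an equal volume of water-saturated octanol for 24 h, aqueous phase quantified by HPLC. LogD was calculated from the linear correlation with retention time.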

Row | logD [3] | Structure (SMILES) | Ki [1] | Ki [2]
1 |  | CCCCCCCCCCCC(=O)NCCCC[C@H](NC(=O)[C@H](CCCCN)NC(=O)[C@H](CCCCN)NC(=O)[C@@H]1CCCN1C(=O)CNC(=O)[C@H](CC(C)C)NC(=O)[C@H](CC(C)C)NC(=O)[C@H](Cc1ccc(O)cc1)NC(=O)CNC(=O)[C@H](C)NC(=O)[C@H](CO)NC(=O)[C@H](CC(N)=O)NC(=O)[C@H](CC(C)C)NC(=O)[C@@H](NC(=O)[C@H](Cc1c[nH]c2ccccc12)NC(=O)CNC)[C@@H](C)O)C(=O)N[C@@H](CCCCN)C(N)=O | 1.4 nM | 16.1 nM
2 |  | CNCC(=O)N[C@@H](Cc1c[nH]c2ccccc12)C(=O)N[C@H](C(=O)N[C@@H](CC(C)C)C(=O)N[C@@H](CC(N)=O)C(=O)N[C@@H](CO)C(=O)N[C@@H](C)C(=O)NCC(=O)N[C@@H](Cc1ccc(O)cc1)C(=O)N[C@@H](CC(C)C)C(=O)N[C@@H](CC(C)C)C(=O)NCC(=O)N1CCC[C@H]1C(=O)N[C@@H](CCCCN)C(=O)N[C@@H](CCCCN)C(=O)N[C@@H](CCCCNC(=O)COCCOCCOCCOCCOC)C(=O)N[C@@H](CCCCN)C(N)=O)[C@@H](C)O | 0.5 nM | 20.5 nM
3 | 1.35 | CCCCCCCCCCCCCCCCCC(=O)NCCCC[C@H](NC(=O)[C@H](CCCCN)NC(=O)[C@H](CCCCN)NC(=O)[C@@H]1CCCN1C(=O)CNC(=O)[C@H](CC(C)C)NC(=O)[C@H](CC(C)C)NC(=O)[C@H](Cc1ccc(O)cc1)NC(=O)CNC(=O)[C@H](C)NC(=O)[C@H](CO)NC(=O)[C@H](CC(N)=O)NC(=O)[C@H](CC(C)C)NC(=O)[C@@H](NC(=O)[C@H](Cc1c[nH]c2ccccc12)OC(=O)CNC)[C@@H](C)O)C(=O)N[C@@H](CCCCN)C(N)=O |  | 
4 |  | CCCCCCCCCCCCCCCCCC(=O)NCCCC[C@H](NC(=O)[C@H](CCCCN)NC(=O)[C@H](CCCCN)NC(=O)[C@@H]1CCCN1C(=O)CNC(=O)[C@H](CC(C)C)NC(=O)[C@H](CC(C)C)NC(=O)[C@H](Cc1ccc(O)cc1)NC(=O)CNC(=O)[C@H](C)NC(=O)[C@H](CO)NC(=O)[C@H](CC(N)=O)NC(=O)[C@H](CC(C)C)NC(=O)[C@@H](NC(=O)[C@H](Cc1c[nH]c2ccccc12)NC(=O)CNC)[C@@H](C)O)C(=O)N[C@@H](CCCCN)C(N)=O | 4 nM | 15 nM
5 | 0.78 | CCCCCCCC(=O)NCCCC[C@H](NC(=O)[C@H](CCCCN)NC(=O)[C@H](CCCCN)NC(=O)[C@@H]1CCCN1C(=O)CNC(=O)[C@H](CC(C)C)NC(=O)[C@H](CC(C)C)NC(=O)[C@H](Cc1ccc(O)cc1)NC(=O)CNC(=O)[C@H](C)NC(=O)[C@H](CO)NC(=O)[C@H](CC(N)=O)NC(=O)[C@H](CC(C)C)NC(=O)[C@@H](NC(=O)[C@H](Cc1c[nH]c2ccccc12)OC(=O)CNC)[C@@H](C)O)C(=O)N[C@@H](CCCCN)C(N)=O |  | 
6 |  | CCCCCCCCCCCCCC(=O)NCCCC[C@H](NC(=O)[C@H](CCCCN)NC(=O)[C@H](CCCCN)NC(=O)[C@@H]1CCCN1C(=O)CNC(=O)[C@H](CC(C)C)NC(=O)[C@H](CC(C)C)NC(=O)[C@H](Cc1ccc(O)cc1)NC(=O)CNC(=O)[C@H](C)NC(=O)[C@H](CO)NC(=O)[C@H](CC(N)=O)NC(=O)[C@H](CC(C)C)NC(=O)[C@@H](NC(=O)[C@H](Cc1c[nH]c2ccccc12)NC(=O)CNC)[C@@H](C)O)C(=O)N[C@@H](CCCCN)C(N)=O | 2.6 nM | 18.2 nM
7 |  | CCCCCCCC(=O)NCCCC[C@H](NC(=O)[C@H](CCCCN)NC(=O)[C@H](CCCCN)NC(=O)[C@@H]1CCCN1C(=O)CNC(=O)[C@H](CC(C)C)NC(=O)[C@H](CC(C)C)NC(=O)[C@H](Cc1ccc(O)cc1)NC(=O)CNC(=O)[C@H](C)NC(=O)[C@H](CO)NC(=O)[C@H](CC(N)=O)NC(=O)[C@H](CC(C)C)NC(=O)[C@@H](NC(=O)[C@H](Cc1c[nH]c2ccccc12)NC(=O)CNC)[C@@H](C)O)C(=O)N[C@@H](CCCCN)C(N)=O | 0.7 nM | 14.9 nM
8 |  | CCCCCCCCCC(=O)NCCCC[C@H](NC(=O)[C@H](CCCCN)NC(=O)[C@H](CCCCN)NC(=O)[C@@H]1CCCN1C(=O)CNC(=O)[C@H](CC(C)C)NC(=O)[C@H](CC(C)C)NC(=O)[C@H](Cc1ccc(O)cc1)NC(=O)CNC(=O)[C@H](C)NC(=O)[C@H](CO)NC(=O)[C@H](CC(N)=O)NC(=O)[C@H](CC(C)C)NC(=O)[C@@H](NC(=O)[C@H](Cc1c[nH]c2ccccc12)NC(=O)CNC)[C@@H](C)O)C(=O)N[C@@H](CCCCN)C(N)=O | 1.3 nM | 14.4 nM
